Results taken from PubChem BioAssay AID488947 (Sanford-Burnham Center for Chemical Genomics, 2010).
Active and inactive are the calls of the source.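 How the source made its calls: active means compounds letting at most 1% of the green fluorescent tagged protein gather at the cell membrane; inactive means the rest.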

Molecular target: G-protein coupled receptor 55 (Homo sapiens) (UniProt Q9Y2T6)
Assay: inhibition of agonist-driven PKCbII translocation via GPR55 – imaging, HEK293, PKCbII-GFP, SAR follow-up (AID 488947)
Conditions: HEK293 GPR55 + PKCbetaII-GFP, membrane recruitment imaging
In short: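 System: Transfected HEK293 with GPR55 and PKCβII-GFP | Reagent: 10 µM AM251 | Times: Compound pre-incubation 15 min at 37 °C, then AM251 exposure 30 min | Buffer or medium: Serum-free MEM | Signal: Fluorescence imaging of GFP after 1% PFA fixation, scored by eye | Dosing: Four compound doses between 10 and 100 µM | Replicates: Duplicates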

Sequence of G-protein coupled receptor 55 (Homo sapiens) (Q9Y2T6 whole entry, looked up): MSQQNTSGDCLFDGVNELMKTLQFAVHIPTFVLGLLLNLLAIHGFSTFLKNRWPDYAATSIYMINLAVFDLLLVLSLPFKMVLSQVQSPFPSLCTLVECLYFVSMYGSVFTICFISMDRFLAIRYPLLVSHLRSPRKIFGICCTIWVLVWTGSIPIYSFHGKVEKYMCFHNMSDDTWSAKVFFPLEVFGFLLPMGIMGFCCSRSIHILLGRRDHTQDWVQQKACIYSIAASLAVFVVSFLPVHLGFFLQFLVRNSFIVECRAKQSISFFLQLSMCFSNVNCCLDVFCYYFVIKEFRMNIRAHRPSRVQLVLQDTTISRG

| outcome | Structure (SMILES) |
| --- | --- |
| active | Cc1ccc(C2(C(=O)N3CCC(n4nc(-c5ccccc5)oc4=O)CC3)CC2)cc1 |
| active | Cc1cc(C)c2nc(-c3ccccn3)cc(C(=O)Nc3ccc(S(=O)(=O)Nc4onc(C)c4C)cc3)c2c1 |
| active; + | Cc1nc(N2CCN(C(=O)c3ccco3)CC2)c2c3c(sc2n1)CCCC3 |
